Test results from ChEMBL document CHEMBL1158482, “Dopamine D2, D3, and D4 selective phenylpiperazines as molecular probes to explore the origins of subtype specific receptor binding” (J Med Chem, 2009).

Assays:
Type in all cases: cell-based
D(4) dopamine receptor [1] = target: T1, D(4) dopamine receptor (Homo sapiens, UniProt P21917); assay: Displacement of [3H]spiperone from human cloned dopamine D4 receptor expressed in CHO cells
T1 sequence (P21917 whole entry): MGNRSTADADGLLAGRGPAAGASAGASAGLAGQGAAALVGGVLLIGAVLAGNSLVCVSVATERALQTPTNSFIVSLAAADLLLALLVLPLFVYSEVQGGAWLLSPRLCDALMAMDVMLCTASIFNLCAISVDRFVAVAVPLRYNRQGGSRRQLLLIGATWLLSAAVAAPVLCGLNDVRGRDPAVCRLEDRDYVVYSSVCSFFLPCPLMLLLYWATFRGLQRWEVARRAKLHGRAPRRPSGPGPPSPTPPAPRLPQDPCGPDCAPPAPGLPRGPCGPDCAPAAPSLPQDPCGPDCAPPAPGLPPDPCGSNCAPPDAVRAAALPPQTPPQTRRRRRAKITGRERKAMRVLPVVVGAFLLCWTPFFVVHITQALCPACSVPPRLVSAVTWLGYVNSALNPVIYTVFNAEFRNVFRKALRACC
Outline: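 Membranes from CHO cells stably expressing human D4 (Bmax 700-1800 fmol/mg). Curves fit by nonlinear regression, sigmoid model giving IC50 and slope; Ki ± SEM from 2-9 experiments in triplicate.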

D(3) dopamine receptor [2] = target: D(3) dopamine receptor (Homo sapiens, UniProt P35462, F106L/V107M/V87F); assay: Displacement of [3H]spiperone from human cloned dopamine D3 receptor V2.61F/FV3.28,3.29LM mutant expressed in HEK293 cells
HEK293 [3] = assay: Selectivity ratio of Ki for human cloned dopamine D3 receptor FV3.28,3.29LM mutant to Ki for wild type human cloned dopamine D3 receptor expressed in HEK293 cells
Outline: (§1)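 Wild-type or mutant receptor cDNA transiently transfected into HEK-293 cells, which were grown in MEM with 10% FBS at 37 °C and 5% CO2 and harvested 48 h after transfection. Membranes were homogenised and pelleted at 50000g. Competition against [3H]spiperone (0.1-0.7 nM final) used 20-200 μg/mL protein. Ki was derived from EC50, 2-18 independent experiments in triplicate. Ratios are mutant Ki over wild-type Ki.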

D(3) dopamine receptor [4] = target: D(3) dopamine receptor (Homo sapiens, UniProt P35462, D110E); assay: Displacement of [3H]spiperone from human cloned dopamine D3 receptor D3.32E mutant expressed in HEK293 cells
D(3) dopamine receptor [5] = target: T2, D(3) dopamine receptor (Homo sapiens, UniProt P35462); assay: Displacement of [3H]spiperone from human cloned dopamine D3 receptor expressed in CHO cells
HEK293 [6] = assay: Selectivity ratio of Ki for human cloned dopamine D2L receptor D3.32E mutant to Ki for wild type human cloned dopamine D2L receptor expressed in HEK293 cells; outline: as §1
D(4) dopamine receptor [7] = target: T1, D(4) dopamine receptor; assay: Displacement of [3H]spiperone from wild type human cloned dopamine D4 receptor expressed in HEK293 cells
HEK293 [8] = assay: Selectivity ratio of Ki for human cloned dopamine D2L receptor E181V/I183S mutant to Ki for wild type human cloned dopamine D2L receptor expressed in HEK293 cells; outline: as §1
HEK293 [9] = assay: Selectivity ratio of Ki for human cloned dopamine D3 receptor H6.55A mutant to Ki for wild type human cloned dopamine D3 receptor expressed in HEK293 cells; outline: as §1
D(3) dopamine receptor [10] = target: D(3) dopamine receptor (Homo sapiens, UniProt P35462, S182I/V180E); assay: Displacement of [3H]spiperone from human cloned dopamine D3 receptor V180E/S182I mutant expressed in HEK293 cells
[11] = Displacement of [3H]spiperone from human cloned dopamine D2L receptor V2.61F mutant expressed in HEK293 cells
Outline: (§2)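 Wild-type or mutant receptor cDNA transiently transfected into HEK-293 cells (CaHPO4 or TransIT-293), grown in MEM with 10% FBS at 37 °C, 5% CO2, harvested 48 h post-transfection. Membranes prepared by homogenization and spin at 50000g.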

HEK293 [12] = assay: Selectivity ratio of Ki for human cloned dopamine D3 receptor L2.64F mutant to Ki for wild type human cloned dopamine D3 receptor expressed in HEK293 cells; outline: as §1
HEK293 [13] = assay: Selectivity ratio of Ki for human cloned dopamine D2L receptor V2.61F mutant to Ki for wild type human cloned dopamine D2L receptor expressed in HEK293 cells; outline: as §1
HEK293 [14] = assay: Selectivity ratio of Ki for human cloned dopamine D2L receptor H6.55F mutant to Ki for wild type human cloned dopamine D2L receptor expressed in HEK293 cells; outline: as §1
D(2) dopamine receptor [15] = target: T3, D(2) dopamine receptor (Homo sapiens, UniProt P14416); assay: Displacement of [3H]spiperone from wild type human cloned dopamine D2L receptor expressed in HEK293 cells
[16] = Displacement of [3H]spiperone from human cloned dopamine D2L receptor D3.32E mutant expressed in HEK293 cells; outline: as §2
D(3) dopamine receptor [17] = target: D(3) dopamine receptor (Homo sapiens, UniProt P35462, H349A); assay: Displacement of [3H]spiperone from human cloned dopamine D3 receptor H6.55A mutant expressed in HEK293 cells
D(3) dopamine receptor [18] = target: T2, D(3) dopamine receptor; assay: Displacement of [3H]spiperone from wild type human cloned dopamine D3 receptor expressed in HEK293 cells
D(2) dopamine receptor [19] = target: T3, D(2) dopamine receptor; assay: Displacement of [3H]spiperone from human cloned dopamine D2L receptor expressed in CHO cells
D(2) dopamine receptor [20] = target: D(2) dopamine receptor (Homo sapiens, UniProt P14416, E181V/I183S); assay: Displacement of [3H]spiperone from human cloned dopamine D2L receptor E181V/I183S mutant expressed in HEK293 cells; outline: as §1
D(3) dopamine receptor [21] = target: T2, D(3) dopamine receptor; assay: Displacement of [3H]spiperone from human cloned dopamine D3 receptor FV3.28,3.29LM mutant expressed in HEK293 cells
HEK293 [22] = assay: Selectivity ratio of Ki for human cloned dopamine D3 receptor V2.61F/FV3.28,3.29LM mutant to Ki for wild type human cloned dopamine D3 receptor expressed in HEK293 cells; outline: as §1
[23] = Displacement of [3H]spiperone from human cloned dopamine D2L receptor H6.55F mutant expressed in HEK293 cells; outline: as §2
HEK293 [24] = assay: Selectivity ratio of Ki for human cloned dopamine D2L receptor FV3.28,3.29LM mutant to Ki for wild type human cloned dopamine D2L receptor expressed in HEK293 cells; outline: as §1
HEK293 [25] = assay: Selectivity ratio of Ki for human cloned dopamine D3 receptor V180E/S182I mutant to Ki for wild type human cloned dopamine D3 receptor expressed in HEK293 cells; outline: as §1
CHO [26] = assay: Selectivity ratio of Ki for human cloned dopamine D2L receptor to Ki for human cloned dopamine D3 receptor expressed in CHO cells
HEK293 [27] = assay: Selectivity ratio of Ki for human cloned dopamine D2L receptor V2.61F/FV3.28,3.29LM mutant to Ki for wild type human cloned dopamine D2L receptor expressed in HEK293 cells; outline: as §1
[28] = Displacement of [3H]spiperone from human cloned dopamine D2L receptor V2.61F/FV3.28,3.29LM mutant expressed in HEK293 cells; outline: as §2
HEK293 [29] = assay: Selectivity ratio of Ki for human cloned dopamine D2L receptor H6.55A mutant to Ki for wild type human cloned dopamine D2L receptor expressed in HEK293 cells; outline: as §1
HEK293 [30] = assay: Selectivity ratio of Ki for human cloned dopamine D2L receptor L2.64F mutant to Ki for wild type human cloned dopamine D2L receptor expressed in HEK293 cells; outline: as §1
[31] = Displacement of [3H]spiperone from human cloned dopamine D2L receptor L2.64F mutant expressed in HEK293 cells; outline: as §2
HEK293 [32] = assay: Selectivity ratio of Ki for human cloned dopamine D3 receptor D3.32E mutant to Ki for wild type human cloned dopamine D3 receptor expressed in HEK293 cells; outline: as §1
[33] = Displacement of [3H]spiperone from human cloned dopamine D2L receptor FV3.28,3.29LM mutant expressed in HEK293 cells; outline: as §2
HEK293 [34] = assay: Selectivity ratio of Ki for human cloned dopamine D3 receptor V2.61F mutant to Ki for wild type human cloned dopamine D3 receptor expressed in HEK293 cells; outline: as §1
D(3) dopamine receptor [35] = target: D(3) dopamine receptor (Homo sapiens, UniProt P35462, V87F); assay: Displacement of [3H]spiperone from human cloned dopamine D3 receptor V2.61F mutant expressed in HEK293 cells
CHO [36] = assay: Selectivity ratio of Ki for human cloned dopamine D2L receptor to Ki for human cloned dopamine D4 receptor expressed in CHO cells
D(3) dopamine receptor [37] = target: T2, D(3) dopamine receptor; assay: Displacement of [3H]spiperone from human cloned dopamine D3 receptor L2.64F mutant expressed in HEK293 cells
[38] = Displacement of [3H]spiperone from human cloned dopamine D2L receptor H6.55A mutant expressed in HEK293 cells; outline: as §2

T2 sequence (P35462 whole entry): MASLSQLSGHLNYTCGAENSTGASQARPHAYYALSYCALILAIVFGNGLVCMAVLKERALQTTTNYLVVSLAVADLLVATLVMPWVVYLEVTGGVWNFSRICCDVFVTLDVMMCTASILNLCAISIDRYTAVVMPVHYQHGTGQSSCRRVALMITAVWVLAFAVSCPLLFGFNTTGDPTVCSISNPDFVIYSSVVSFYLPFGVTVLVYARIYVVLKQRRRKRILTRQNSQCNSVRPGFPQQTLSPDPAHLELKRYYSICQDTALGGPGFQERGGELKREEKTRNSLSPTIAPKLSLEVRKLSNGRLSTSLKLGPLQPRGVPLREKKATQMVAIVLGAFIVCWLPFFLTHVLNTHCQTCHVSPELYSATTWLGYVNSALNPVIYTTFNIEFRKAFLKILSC
T3 sequence (P14416 whole entry): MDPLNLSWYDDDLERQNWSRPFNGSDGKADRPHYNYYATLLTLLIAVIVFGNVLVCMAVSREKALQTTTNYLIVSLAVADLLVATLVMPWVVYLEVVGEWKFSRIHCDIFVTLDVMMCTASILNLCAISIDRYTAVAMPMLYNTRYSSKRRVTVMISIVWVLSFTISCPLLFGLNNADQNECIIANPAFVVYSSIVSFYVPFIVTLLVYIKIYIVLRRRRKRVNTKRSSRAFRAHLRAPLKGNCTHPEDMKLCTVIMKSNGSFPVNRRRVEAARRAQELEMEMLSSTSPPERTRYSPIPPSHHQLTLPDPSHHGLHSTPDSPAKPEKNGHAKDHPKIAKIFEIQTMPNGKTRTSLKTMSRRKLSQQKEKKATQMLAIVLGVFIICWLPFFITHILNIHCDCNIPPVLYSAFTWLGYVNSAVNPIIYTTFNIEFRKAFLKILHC
Sequence of D(3) dopamine receptor (Homo sapiens, UniProt P35462, H349A) (P35462 as listed by the source H349A): as the sequence (P35462 whole entry) above, with G9S, H349A counted along it
Sequence of D(3) dopamine receptor (Homo sapiens, UniProt P35462, S182I/V180E) (P35462 as listed by the source V180E/S182I): as the sequence (P35462 whole entry) above, with G9S, V180E, S182I counted along it
Sequence of D(3) dopamine receptor (Homo sapiens, UniProt P35462, F106L/V107M/V87F) (P35462 as listed by the source V87F/F106L/V107M): as the sequence (P35462 whole entry) above, with G9S, V87F, F106L, V107M counted along it
Sequence of D(3) dopamine receptor (Homo sapiens, UniProt P35462, V87F) (P35462 as listed by the source V87F): as the sequence (P35462 whole entry) above, with G9S, V87F counted along it
Sequence of D(3) dopamine receptor (Homo sapiens, UniProt P35462, D110E) (P35462 as listed by the source D110E): as the sequence (P35462 whole entry) above, with G9S, D110E counted along it
Sequence of D(2) dopamine receptor (Homo sapiens, UniProt P14416, E181V/I183S) (P14416 whole entry E181V/I183S): as the sequence (P14416 whole entry) above, with E181V, I183S counted along it

SMILES | Ki (D(4) dopamine receptor [1]) | Ki (D(3) dopamine receptor [2]) | Ratio Ki (HEK293 [3]) | Ki (D(3) dopamine receptor [4]) | Ki (D(3) dopamine receptor [5]) | Ratio Ki (HEK293 [6]) | Ki (D(4) dopamine receptor [7]) | Ratio Ki (HEK293 [8]) | Ratio Ki (HEK293 [9]) | Ki (D(3) dopamine receptor [10]) | Ki [11] | Ratio Ki (HEK293 [12]) | Ratio Ki (HEK293 [13]) | Ratio Ki (HEK293 [14]) | Ki (D(2) dopamine receptor [15]) | Ki [16] | Ki (D(3) dopamine receptor [17]) | Ki (D(3) dopamine receptor [18]) | Ki (D(2) dopamine receptor [19]) | Ki (D(2) dopamine receptor [20]) | other results
COc1ccccc1N1CCN(Cc2cc3ccccn3n2)CC1 | 1.2 nM | 51 nM | 0.06 | 680 nM | 1200 nM | 4.4 | 2.3 nM | 10.5 | 0.08 | 340 nM | 94 nM | 0.9 | 0.27 | 1.2 | 350 nM | 1500 nM | 61 nM | 770 nM | 280 nM | 3600 nM | Ki (D(3) dopamine receptor [21]): 44 nM; Ratio Ki (HEK293 [22]): 0.07; Ki [23]: 590 nM; Ratio Ki (HEK293 [24]): 0.13; Ratio Ki (HEK293 [25]): 0.44; Ratio Ki (CHO [26]): 0.23; Ratio Ki (HEK293 [27]): 0.15; Ki [28]: 54 nM; Ratio Ki (HEK293 [29]): 0.18; Ratio Ki (HEK293 [30]): 1.8; Ki [31]: 610 nM; Ratio Ki (HEK293 [32]): 0.9; Ki [33]: 46 nM; Ratio Ki (HEK293 [34]): 3; Ki (D(3) dopamine receptor [35]): 2300 nM; Ratio Ki (CHO [36]): 230; Ki (D(3) dopamine receptor [37]): 720 nM; Ki [38]: 63 nM
CSc1ccccc1N1CCN(CCCNC(=O)c2cnn3ccccc23)CC1 | 8.8 nM | 320 nM | 12 | 650 nM | 18 nM | 74 | 26 nM | 12 | 0.5 | 8 nM | 100 nM | 17 | 45 | 7.7 | 2.2 nM | 160 nM | 3.4 nM | 26 nM | 1.4 nM | 26 nM | Ki (D(3) dopamine receptor [21]): 430 nM; Ratio Ki (HEK293 [22]): 0.31; Ki [23]: 17 nM; Ratio Ki (HEK293 [24]): 16; Ratio Ki (HEK293 [25]): 0.13; Ratio Ki (CHO [26]): 0.08; Ratio Ki (HEK293 [27]): 9; Ki [28]: 20 nM; Ratio Ki (HEK293 [29]): 0.05; Ratio Ki (HEK293 [30]): 303; Ki [31]: 660 nM; Ratio Ki (HEK293 [32]): 25; Ki [33]: 35 nM; Ratio Ki (HEK293 [34]): 29; Ki (D(3) dopamine receptor [35]): 740 nM; Ratio Ki (CHO [36]): 0.16; Ki (D(3) dopamine receptor [37]): 740 nM; Ki [38]: 0.1 nM
